HCV core dimer – HCV core protein dimerization inhibition; TR-FRET GST/Flag-core106 dimerization, 1536-well; inhibition, % at 5 µM; 300,000 compounds, 0.33% hits; AID 1899;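 active = inhibition above the mean of all tested compounds plus 3 SD, set per screening campaign, cut at about 45% in these data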
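assay system = GST-tagged and Flag-tagged HCV core protein residues 1-106 | controls = unlabelled core106 and no-GST-core106 wells | incubation = compound-protein-antibody incubation 4 h at 22.5 °C | probe or stimulus = Eu donor and XL665 acceptor anti-tag antibodies | read-out = % inhibition based on acceptor/donor emission ratio | signal = TR-FRET 671 and 617 nm emission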
TAAR1 antagonist – human TAAR1 antagonism; Q96RJ0; CHO RD-HGA16 TAAR1, Fluo-8 calcium fluorescence, antagonist; inhibition, % at 3 µM; 360,000 compounds, 1.5% hits;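 active = inhibition above a per-plate cutoff, the mean inhibition of test compounds on that plate plus 3 SD, cut at about 49% in these data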
Target sequence (Q96RJ0 whole entry, looked up): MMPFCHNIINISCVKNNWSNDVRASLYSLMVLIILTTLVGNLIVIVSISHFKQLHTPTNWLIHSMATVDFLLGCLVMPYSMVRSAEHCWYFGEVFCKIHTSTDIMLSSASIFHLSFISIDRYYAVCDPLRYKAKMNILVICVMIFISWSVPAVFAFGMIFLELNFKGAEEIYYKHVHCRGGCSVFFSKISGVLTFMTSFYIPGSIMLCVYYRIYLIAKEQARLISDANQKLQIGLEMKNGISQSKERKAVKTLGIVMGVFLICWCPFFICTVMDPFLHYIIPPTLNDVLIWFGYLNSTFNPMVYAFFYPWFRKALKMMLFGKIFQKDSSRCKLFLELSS
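Test system: RD-HGA16 CHO cells with stable hTAAR1 and Gα16 / Probe or stimulus: EC80 β-phenethylamine stimulus / Times: seeding 17-24 h prior, 75-min 37 °C, 30-min RT dye loading / Detection: Fluo-8 calcium-sensitive fluorescence / Read-out basis: % inhibition scaled between DMSO and EC80 PEA controls / Repeats: singlicate, one well per test compound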
TAAR1 agonist – human TAAR1 agonism | CHO RD-HGA16 TAAR1, Fluo-8 calcium fluorescence; vehicle wells 0%, saturating PEA agonist 100% | 360,000 compounds, 0.99% hits | Q96RJ0 | activation, % at 3 µM;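 active = activation above the mean activation of all test compounds in the run plus 3 SD, cut at about 38% in these data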
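Assay system: CHO-derived RD-HGA16 cells with stable Gα16 and human TAAR1; timing: 17-24 h seeding, 75 min 37 °C dye, 30 min RT; read-out: % activation from peak over basal fluorescence ratio, DMSO-to-PEA scaled; measured by: kinetic Fluo-8 calcium fluorescence; benchmarks: low control DMSO, high control PEA (EC100); doses: 3 µM single concentration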
rCAG RNA binder – molecules binding r(CAG) RNA repeats; r(CAG) RNA repeat, TO-PRO-1 dye displacement fluorescence; inhibition, % at 3 µM; 370,000 compounds, 1.3% hits;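 active = inhibition above the plate cutoff, the mean of all test compounds on that plate plus 3 SD, cut at about 35% in these data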;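 also: higher means more dye released from RNA so lower well fluorescence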
HCV NS3 hel inh – inhibitors of Hepatitis C virus NS3 helicase. NS3 helicase DNA unwinding, Cy5 molecular beacon fluorescence. inhibition, % at 10.9 µM. 290,000 compounds, 0.56% hits;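 active = inhibition above the mean of all tested compounds plus 3 SD, set per campaign, cut at about 35% in these data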
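test system = hepatitis C virus NS3 helicase domain fragment enzyme | reagent = annealed dual-labelled DNA beacon duplex, ATP-started | times = 1 h at 25 °C | detection = Cy5 fluorescence, 0 and 60 min reads | read-out basis = percent inhibition from t60/t0 fluorescence ratio | control set = DMSO and thioflavine S | replication = one well per compound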
A number is an active result; n = inactive; x = no result given. Sampled rows, rich in hits. Any-hit rate of the full collection: about 3.7%.

SMILES	HCV core dimer	TAAR1 antagonist	TAAR1 agonist	rCAG RNA binder	HCV NS3 hel inh
CCOC(=O)C1=C(C)Nc2ccccc2N=C1NC(=O)C1CCN(C(=O)c2ccccc2C)CC1	x	49.1	n	n	x
Cc1ccccc1C(=O)Nc1ccc2c(c1)CCCN2C(=O)c1cccs1	n	n	n	n	n
O=[N+]([O-])c1cc(C=NN2CCN(Cc3ccccc3Cl)CC2)ccc1Cl	x	x	x	n	x
CC(C)CNc1ncnc2c1ncn2[C@H]1CN(CCc2ccccc2)C[C@@H](CO)O1	x	n	40.6	n	x
O=C(Nc1ccccc1)Nc1ccc(-n2ccc(C(F)(F)F)n2)cc1	n	57.8	n	n	n
c1ccc(COc2ccc(-c3cc4nc(NCCCn5ccnc5)ccn4n3)cc2)cc1	x	53.0	n	n	x
Cc1cccc(NC(=O)n2ccc3ccc(-c4ccc5cc[nH]c5c4)cc32)c1	x	x	x	n	x
C[C@@H]1ON(C)[C@H]2C[C@H]3c4cc(N5CCCCC5)ccc4CCN3C[C@@H]12	x	n	n	n	x
COc1ccccc1CNC(=O)CSc1ccc(-c2ccccn2)nn1	55.9	n	n	n	n
O=C(CCl)NC(Cc1ccccc1)C(=O)OCC(=O)c1ccc(-c2ccccc2)cc1 (stereo not drawn)	x	60	n	n	x
N#Cc1nc(-c2cccs2)oc1NCc1ccc(Cl)cc1	n	50	n	n	n
CCOC(=O)C1C(=O)CC(C)(O)C(C(=O)OCC)C1/C=C/c1ccccc1 (stereo not drawn)	x	56.4	n	n	n
COc1ccc(/C=N/Nc2ccc([N+](=O)[O-])cc2)cc1O	n	n	40.3	n	n
COc1ccccc1/C=N/NC(=O)c1cccc(NC(=O)c2ccccc2Cl)c1	n	49	n	n	n
Cc1cc(N2C(=O)C=CC2=O)c([N+](=O)[O-])cc1C	47.9	x	x	x	n
CC(=O)c1cccc(NC(=O)CSC(=O)c2ccccc2)c1	n	n	38.4	n	n
COc1ccccc1-c1nc(C(=O)NCC2CCCO2)cc2c1[nH]c1ccccc12 (stereo not drawn)	n	x	x	x	n
COC1=C[C@H](C(=O)N[C@H]2CCCC[C@@H]2NC(C)=O)[C@@]2(C)Cc3ccccc3[C@H]2CC1=O	x	x	x	n	x
C[C@H]1C(c2ccccc2F)O[C@]2(C[C@H](O)c3c(ccc4ccccc34)O2)C[C@@H]1O (stereo partly drawn)	x	x	x	n	x
COc1ccc(N2CCN(c3ncnc4c3[nH]c3ccccc34)CC2)cc1	n	66.5	n	n	n
CCN(CC)C(=O)CC[C@@H]1CC[C@]2(CCCN(Cc3ccccc3)C2)O1	x	x	x	n	x
CN(C(=O)COc1ccccc1C(=O)NCCOc1ccccc1)c1ccccc1	n	75	n	n	n
CCc1nnc(NS(=O)(=O)c2ccc(NS(=O)(=O)c3ccc(NC(C)=O)cc3)cc2)s1	x	x	x	x	n
C/C=C/c1ccc(OCC(=O)O)c(OC)c1	n	n	n	n	n
N#CCC(=O)Nc1ccc(C(=O)OCC(=O)c2c[nH]c3ccccc23)cc1	x	n	43.2	n	x
SMILES	HCV core dimer	TAAR1 antagonist	TAAR1 agonist	rCAG RNA binder	HCV NS3 hel inh
CN(C)CC(C(=O)c1ccccc1)c1ccccc1 (stereo not drawn)	n	n	n	n	n
Cc1cc(C)c(NC(=O)c2ccc3c(c2)C(=O)N(Cc2cccnc2)C3=O)c(C)c1	n	n	n	n	n
O=C(NCC1CCCO1)C(c1cccs1)N(Cc1ccccc1Cl)C(=O)c1ccc(-c2ccccc2)[nH]1 (stereo not drawn)	n	n	n	n	n
C[C@H](CO)NC(=O)c1nc[nH]c1C(=O)N[C@H](C)c1ccccc1	x	n	n	n	x
O=C1/C(=C\c2ccc(Cl)c(Cl)c2)CN(C(=O)CCN2CCOCC2)C/C1=C/c1ccc(Cl)c(Cl)c1	x	56.8	n	n	x
O=C(CSc1nnc(COc2ccccc2)n1-c1ccc(Cl)cc1)Nc1ccc(OCc2ccccc2)cc1	x	x	x	n	x
CCOC(=O)[C@]12CCCCC/C=C\1N(CCc1ccc(Cl)cc1)C(=O)[C@H]2CC(=O)N1CCC(c2ccccc2)CC1	x	x	x	n	x
O=C(CN1CCN(c2nc(-c3ccccc3)cs2)CC1)Nc1ccc(Cl)c(Cl)c1	x	x	x	n	x
NC(=O)c1ccsc1NC(=O)COC(=O)Cc1cccc2ccccc12	n	73.3	n	n	n
CCCC[C@H]1C2CC(OC(=O)Nc3cccc(C#N)c3)C(C2)[C@H]2CCCCN21 (stereo partly drawn)	x	x	x	n	x
Nc1c(C(=O)NCc2ccccc2)nnn1Cc1ccc(F)cc1	n	n	41	n	n
COc1ccc(Oc2c(Cl)cnn(CC(=O)C(c3ccccc3)c3ccccc3)c2=O)cc1	x	x	x	n	x
CCCCCCCCCCCCN1[C@@H](CC(=O)O)c2cc(C(F)(F)F)ccc2S1(=O)=O	n	n	n	n	x
O=C(Cn1c(=O)n(CCc2c[nH]c3ccccc23)c(=O)c2cccnc21)Nc1ccccc1F	n	52	n	n	n
CCOc1ccc(/C=C\c2nc(O)c([N+](=O)[O-])c(=O)[nH]2)cc1OCC	n	n	n	n	n
O=C(NCC1COCCO1)C1CCN(S(=O)(=O)c2cccs2)CC1 (stereo not drawn)	x	x	x	n	x
Cc1cc(C(=O)CN2C(=O)NC3(CCCc4ccccc43)C2=O)c(C)n1Cc1ccccc1 (stereo not drawn)	n	n	n	n	n
Cc1cccc(NS(=O)(=O)c2ccc(C(=O)NCC(c3ccccc3)N(C)C)cc2)c1C (stereo not drawn)	x	n	42.6	n	n
O=C(CN1CCN(Cc2ccc3c(c2)OCO3)CC1)Nc1ccc(F)cc1	n	n	41	n	n
CC(=O)O[C@@H]1C=C[C@@H](C#Cc2ccc(C(C)(C)C)cc2)O[C@@H]1COC(=O)NC(C)C	x	n	n	n	x
CCNC(=O)N(C)[C@H]1C[C@H]2c3[nH]c4c(-c5ccc6c(c5)OCO6)cccc4c3CCN2C(=O)[C@H]1[C@H](C)O	x	n	n	n	x
COc1cc(C(=O)Nc2scc(-c3ccccc3)c2C(=O)O)cc(OC)c1OC	n	n	n	49.3	n
Cc1ccc(-c2cc(C(=O)N3CCN(c4ncccn4)CC3)c3cc(Br)ccc3n2)o1	n	59	n	n	n
CC(=O)Nc1cccc(NC(=O)CSc2ncc(-c3ccc(Cl)cc3)n2Cc2ccco2)c1	n	84.6	n	n	n
COC(=O)C1CN(Cc2cn(Cc3ccccc3)nn2)CCS(=O)(=O)N1Cc1ccccc1 (stereo not drawn)	x	x	x	n	x
SMILES	HCV core dimer	TAAR1 antagonist	TAAR1 agonist	rCAG RNA binder	HCV NS3 hel inh
O=C1NC(=Nc2ccc(O)cc2)S/C1=C/c1ccco1	n	n	n	n	n
CCOc1ccc(N=C2NC(=O)S/C2=C\c2ccc(N(C)C)cc2)cc1	n	56.6	n	n	n
Cc1cccc2nc(-c3ccccc3)c(-c3ccc(CN4CCC(c5nc6ccccc6[nH]5)CC4)cc3)nc12	x	n	n	n	x
CC(=O)Nc1ccc(NC(=O)C(C)OC(=O)/C=C/c2cn(-c3ccccc3)nc2-c2cccnc2)cc1 (stereo not drawn)	n	n	n	n	n
O=C(CN1CCN(Cc2ccc3c(c2)OCO3)CC1)c1c[nH]c2ccccc12	n	n	38	n	n
CCCCOC(=O)Nc1ccc(S(=O)(=O)Nc2nc(C)cc(C)n2)cc1	n	n	n	n	n
Cc1ccc(C(=O)OCc2cc3ccccc3[nH]c2=O)cc1	n	n	42	n	n

Bioassay records from PubChem.
